An excerpt weighted towards active compounds, which were near 3.2% of everything screened.
SF-1 act: SF-1 (human) activation; CHO-K1 Gal4-SF-1 LBD luciferase reporter; % increase over DMSO SF-1-specific signal; activation, % at 10 µM; hit rate 1.9% among 65,000; AID 522;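 active means activation above the mean activation of all tested compounds plus 3 SD, cut at about 50% in these data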
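Test system: CHO-K1 cells with Gal4–hSF-1 LBD chimera plus Gal4-driven luciferase; Input: 4,000 cells/well; Compound: 10 µM only; Times: 20 h compound treatment, 37 °C; Measured by: steady-glow luciferase luminescence, read after 15 min reagent incubation; Measure: percent activation versus DMSO; Control set: DMSO and mock-transfected background; Replicates: one test per compound.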
E coli RNAP: inhibitors of Escherichia coli RNA polymerase; P0A8V2; E. coli RNA polymerase, fluorescence transcription assay; inhibition, %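 (tested at 10 µM)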; hit rate 0.2% among 62,000; in the data active means inhibition above about 20%;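 further: 0% = enzyme without compound and 100% = no enzyme blank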
Target sequence (P0A8V2 whole entry, looked up): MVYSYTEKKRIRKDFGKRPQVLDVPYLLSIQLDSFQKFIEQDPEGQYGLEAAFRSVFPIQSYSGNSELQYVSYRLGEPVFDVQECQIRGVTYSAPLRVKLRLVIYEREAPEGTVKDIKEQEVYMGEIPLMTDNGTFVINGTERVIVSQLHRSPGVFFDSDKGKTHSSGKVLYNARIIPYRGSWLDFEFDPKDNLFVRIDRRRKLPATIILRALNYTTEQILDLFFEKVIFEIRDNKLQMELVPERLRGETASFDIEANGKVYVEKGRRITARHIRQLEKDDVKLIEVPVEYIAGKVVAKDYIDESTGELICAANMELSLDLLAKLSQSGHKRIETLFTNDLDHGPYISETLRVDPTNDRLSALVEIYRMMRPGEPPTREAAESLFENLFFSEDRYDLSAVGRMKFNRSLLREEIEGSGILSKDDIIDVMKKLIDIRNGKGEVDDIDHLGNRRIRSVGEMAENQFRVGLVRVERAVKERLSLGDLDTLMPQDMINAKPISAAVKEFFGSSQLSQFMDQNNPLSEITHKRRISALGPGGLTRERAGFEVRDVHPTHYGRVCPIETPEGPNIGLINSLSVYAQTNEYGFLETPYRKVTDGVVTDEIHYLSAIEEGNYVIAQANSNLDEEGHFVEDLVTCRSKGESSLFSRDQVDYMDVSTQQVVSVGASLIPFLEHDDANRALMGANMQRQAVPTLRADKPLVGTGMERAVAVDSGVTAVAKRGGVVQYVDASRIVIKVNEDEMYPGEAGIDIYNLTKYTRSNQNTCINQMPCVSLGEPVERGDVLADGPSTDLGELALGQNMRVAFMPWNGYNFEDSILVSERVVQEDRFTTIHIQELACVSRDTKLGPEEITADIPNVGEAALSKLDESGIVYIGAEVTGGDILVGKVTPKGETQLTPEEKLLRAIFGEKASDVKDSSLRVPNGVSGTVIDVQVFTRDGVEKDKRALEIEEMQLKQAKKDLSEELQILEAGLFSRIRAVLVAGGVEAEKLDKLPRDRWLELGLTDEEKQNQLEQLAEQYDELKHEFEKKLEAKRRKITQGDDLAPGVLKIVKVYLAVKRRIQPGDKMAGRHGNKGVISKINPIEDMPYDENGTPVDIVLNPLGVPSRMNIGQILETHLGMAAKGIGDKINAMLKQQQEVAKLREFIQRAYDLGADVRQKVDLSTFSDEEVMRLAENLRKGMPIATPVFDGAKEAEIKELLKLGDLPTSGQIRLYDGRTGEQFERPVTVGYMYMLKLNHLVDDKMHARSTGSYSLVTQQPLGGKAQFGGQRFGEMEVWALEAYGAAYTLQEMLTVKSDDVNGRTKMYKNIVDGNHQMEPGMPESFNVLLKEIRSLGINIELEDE
JNK3 inh: blocks human JNK3 kinase activity; inhibition, % at 8 µM; hit rate 0.61% among 60,000; AID 746; purified JNK3 kinase activity, HTS; in the data active means inhibition above about 17%;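 further: 0% = DMSO and 100% = reference inhibitor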
BAP1 block: human BAP1 deubiquitinase inhibition; hit rate 0.48% among 72,000; recombinant BAP1, Ub-AMC hydrolysis fluorescence kinetic; hits give low values; AID 436; Q92560; activity remaining (% of control), % at 20 µM;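 active means activity remaining at or below 50% of control, provided the compound also passes the data quality filters; inactive means the rest, including low values that fail the filters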;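 further: 100% = DMSO wells rate and 0% = substrate alone blank rate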
RORa activator: RORA (human) activation | P35398 | activation, % at 10 µM | hit rate 1.5% among 65,000 | CHO-K1 Gal4-RORA LBD luciferase reporter, luminescence; percent increase over mock-subtracted basal signal | AID 560;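 active means activation above the mean of all tested compounds plus 3 SD, cut at about 49% in these data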;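 further: 0% = DMSO-treated RORA cells and 100% = added signal equal to DMSO minus mock-transfected cells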
BAP1 inh conf: BAP1 (human) enzyme inhibition, confirmed; AID 753; hit rate 8% among 310; % of control activity, % at 20 µM; purified BAP1, Ub-ethyl ester hydrolysis, HPLC; hits give low values; shares compounds with BAP1 block;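 active means percent of control activity at or below 60%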
The depositor's hits bear a star.

O=C(C1CCN(c2nc3ccc(Br)cc3s2)CC1)N1CCC2(CC1)OCCO2 was read as SF-1 act 6.5, E coli RNAP 5.1, JNK3 inh 3.6, BAP1 block 108.6 and RORa activator 8.2.
CC1(C)CN=C(Nc2nc3ccccc3s2)S1 was read as SF-1 act 69.9*, E coli RNAP 4.3, JNK3 inh -0.9, BAP1 block 64.8 and RORa activator 54.2*.
Screening COc1ccc(CCN(C)Cc2c(F)cccc2F)cc1OC returned SF-1 act 8.9, E coli RNAP 9.1, JNK3 inh 1.0, BAP1 block 92.5 and RORa activator 0.8.
O=C(c1cc2c(s1)-c1ccccc1OC2)N1CCC2(CC1)OCCO2 was read as SF-1 act 61.2*, E coli RNAP -17.5, JNK3 inh -4.1 and RORa activator 54.1*.
Screening C=CCn1c(O)c(C(C)=Nc2cc(OC)ccc2OC)c(=O)[nH]c1=O returned SF-1 act -13.4, E coli RNAP -2.3, JNK3 inh -2.7, BAP1 block 89.4 and RORa activator -14.6.
N[C@@H](CCl)C(=O)O was read as BAP1 block 90.8.
C[C@H]1OC[C@@H](C[N+](C)(C)C)O1 was read as SF-1 act 0.7, E coli RNAP 8.0, JNK3 inh -5.8, BAP1 block 143.3 and RORa activator -5.4.
CCCCn1c(=O)c(C(=O)Nc2nc3ccccc3[nH]2)c(O)c2ccccc21 was read as SF-1 act -11.3, E coli RNAP 8.8, JNK3 inh -3.4, BAP1 block 38.2* and RORa activator -18.1.
Screening Cc1ccc2nc(N3CCC(C(=O)N4CCC5(CC4)OCCO5)CC3)sc2c1 returned SF-1 act 73.8*, E coli RNAP 2.3, JNK3 inh 1.0, BAP1 block 94.9 and RORa activator 30.3.
CCn1nc(-c2cccs2)nc2c(=O)n(C)c(=O)nc1-2 was read as SF-1 act -96.0, E coli RNAP 8.8, JNK3 inh 46.9*, BAP1 block 44.8*, RORa activator -90.7 and BAP1 inh conf 93.5.
CCC(=Nc1ccc2c(c1)CCC2)c1c(O)n(C2CCCCC2)c(=O)[nH]c1=O was read as SF-1 act -9.1, E coli RNAP 1.1, JNK3 inh -0.6, BAP1 block 46.0*, RORa activator -6.6 and BAP1 inh conf 83.7.
`Cc1ccc(S(=O)(=O)NCC2CCC(C(=O)N3CCC4(CC3)OCCO4)CC2)cc1` (stereo unspecified) gave SF-1 act -1.3, E coli RNAP 4.5, JNK3 inh 4.9, BAP1 block 111.1 and RORa activator 7.0.
Screening CC(=Nc1ccc2c(c1)CCC2)c1c(O)n(C2CCCCC2)c(=O)[nH]c1=O returned SF-1 act 3.8, E coli RNAP 8.1, JNK3 inh 4.4 and RORa activator -1.1.
Screening NC(Cc1cc(O)c(O)cc1O)C(=O)O (stereo unspecified) returned BAP1 block 47.6*.
